How the values were obtained:
Rattus norvegicus [1] = assay: Antiinflammatory activity in Wistar rat assessed as inhibition of carrageenan-induced hind paw edema at 20 mg/kg, po administered 30 mins before carrageenan challenge measured after 5 hrs by plethysmometer; format: functional
Outline: (§1)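 Wistar rats of either sex, 150–175 g, fasted 16 h, n = 6 per group. Compound given orally at 20 mg/kg as a suspension in 1% CMC in water (10 mL/kg); controls got vehicle only. After 30 min, 0.1 mL of 1% carrageenan in saline was injected subplantar into the left hind paw. Paw volume was measured by plethysmometer at 0, 3 and 5 h. Inhibition = (1 − Vt/Vc) × 100, reported as mean ± SEM.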

Rattus norvegicus [2] = assay: Antiinflammatory activity in Wistar rat assessed as inhibition of carrageenan-induced hind paw edema at 20 mg/kg, po administered 30 mins before carrageenan challenge measured after 3 hrs by plethysmometer; format: functional; outline: as §1

Structure (SMILES) | inhibition in vivo at 20 mg/kg (Rattus norvegicus [1]) | inhibition in vivo at 20 mg/kg (Rattus norvegicus [2])
Cc1ccc(-c2cc(C(F)(F)F)nn2-c2ccc(S(N)(=O)=O)cc2)cc1 [CELECOXIB] | 85.7% | 82.6%
COc1cc(C)c(Cl)cc1C1=NN(c2ccc(S(N)(=O)=O)cc2)C(c2cc(OC)c(OC)c(OC)c2)C1 (stereo not drawn) | 21.4% | 34.2%
COc1cc(C)c(Cl)cc1C1=NN(c2ccc(S(N)(=O)=O)cc2)C(c2ccccc2)C1 (stereo not drawn) | 59.5% | 55.3%
Cc1cc(O)c(C2=NN(c3ccc(S(N)(=O)=O)cc3)C(c3ccccc3)C2)cc1Cl (stereo not drawn) | 60.3% | 47.4%

— ChEMBL document CHEMBL1914430, “Synthesis of some new 1,3,5-trisubstituted pyrazolines bearing benzene sulfonamide as anticancer and anti-inflammatory agents” (Bioorg Med Chem Lett, 2011)
